Columns and labels:
[1] = chloroquine-resistant reversal activity was determined in female mice (Mus musculus) after intraperitoneal administration of 50 mg; assay type: functional, Plasmodium chabaudi
Outline: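 Female ICR CD-1 mice, 4–5 weeks old, given 5×10^6 P. chabaudi AS 3CQ (CQ-resistant) line PRBC iv (thawed from cryopreserved blood). 2 h later, test compound (in DMSO diluted with saline to 10% DMSO) ip plus chloroquine 3 or 4 mg/kg ip, repeated daily for 4 total injections. Controls: DMSO, CQ alone, compound alone. Parasitemia per 10 000 RBC on Giemsa smears daily for 5 days.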

[2] = Antimalarial activity was determined in female mice (Mus musculus) after intraperitoneal administration of 50 mg; assay type: functional, Plasmodium chabaudi
Outline: (§1)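 4- to 5-week-old female ICR (CD-1) mice infected iv with 5×10^6 parasitized RBC of CQ-resistant 3CQ line of P. chabaudi AS, thawed from cryopreserved stock. Compound dissolved in DMSO, diluted with saline to 10% (w/v) DMSO, given ip 2 h post-infection and daily for 3 more days (four injections). Parasitemia (PRBC per 10 000 RBC, Giemsa thin films) read daily for 5 days; two mice per compound, three or five for some.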

Mus musculus [3] = assay: Chloroquine resistant reversal activity was determined in female mice after intraperitoneal administration of 50 mg and 4 mg of chloroquine; assay type: functional
Outline: (§2)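 Female ICR (CD-1) mice, 4-5 weeks old, infected iv with 5×10^6 PRBC of CQ-resistant 3CQ line of P. chabaudi AS (cryopreserved stock). 2 h later, test compound (in DMSO diluted with saline to 10% w/v DMSO) given ip, followed by ip CQ; repeated for 3 more days (four injections). Groups: DMSO, CQ alone, compound alone, combination. Parasitemia from Giemsa thin films, daily days 0-4.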

Mus musculus [4] = assay: Chloroquine resistant reversal activity was determined on day 0 in female mice after intraperitoneal administration of 5 mg and 4 mg of chloroquine; assay type: functional; outline: as §2
Mus musculus [5] = assay: Chloroquine resistant reversal activity was determined on day 0 in female mice after intraperitoneal administration of 15 mg and 4 mg of chloroquine; assay type: functional; outline: as §2
Mus musculus [6] = assay: Antimalarial activity was determined in female mice after intraperitoneal administration of 15 mg of the compound; assay type: functional; outline: as §1
Mus musculus [7] = assay: Chloroquine resistant reversal activity was determined in female mice after intraperitoneal administration of 15 mg and 4 mg of chloroquine; assay type: functional; outline: as §2
Mus musculus [8] = assay: Chloroquine resistant reversal activity was determined on day 1 in female mice after intraperitoneal administration of 5 mg and 4 mg of chloroquine; assay type: functional; outline: as §2
Mus musculus [9] = assay: Chloroquine resistant reversal activity was determined on day 0 in female mice after intraperitoneal administration of 10 mg and 4 mg of chloroquine; assay type: functional; outline: as §2
Mus musculus [10] = assay: Chloroquine resistant reversal activity was determined on day 4 in female mice after intraperitoneal administration of 5 mg and 4 mg of chloroquine; assay type: functional; outline: as §2
Mus musculus [11] = assay: Chloroquine resistant reversal activity was determined on day 2 in female mice after intraperitoneal administration of 15 mg and 4 mg of chloroquine; assay type: functional; outline: as §2
Mus musculus [12] = assay: Chloroquine resistant reversal activity was determined on day 2 in female mice after intraperitoneal administration of 5 mg and 4 mg of chloroquine; assay type: functional; outline: as §2
Mus musculus [13] = assay: Chloroquine resistant reversal activity was determined on day 2 in female mice after intraperitoneal administration of 10 mg and 4 mg of chloroquine; assay type: functional; outline: as §2
Mus musculus [14] = assay: Chloroquine resistant reversal activity was determined on day 3 in female mice after intraperitoneal administration of 10 mg and 4 mg of chloroquine; assay type: functional; outline: as §2
Mus musculus [15] = assay: Chloroquine resistant reversal activity was determined on day 3 in female mice after intraperitoneal administration of 5 mg and 4 mg of chloroquine; assay type: functional; outline: as §2
Mus musculus [16] = assay: Chloroquine resistant reversal activity was determined on day 1 in female mice after intraperitoneal administration of 15 mg and 4 mg of chloroquine; assay type: functional; outline: as §2
Mus musculus [17] = assay: Chloroquine resistant reversal activity was determined on day 3 in female mice after intraperitoneal administration of 15 mg and 4 mg of chloroquine; assay type: functional; outline: as §2
Mus musculus [18] = assay: Chloroquine resistant reversal activity was determined on day 1 in female mice after intraperitoneal administration of 10 mg and 4 mg of chloroquine; assay type: functional; outline: as §2
Mus musculus [19] = assay: Chloroquine resistant reversal activity was determined on day 4 in female mice after intraperitoneal administration of 10 mg and 4 mg of chloroquine; assay type: functional; outline: as §2
Mus musculus [20] = assay: Chloroquine resistant reversal activity was determined on day 4 in female mice after intraperitoneal administration of 15 mg and 4 mg of chloroquine; assay type: functional; outline: as §2
Mus musculus [21] = assay: Chloroquine resistant reversal activity was determined on day 3 in female mice after intraperitoneal administration of 40 mg and 4 mg of chloroquine; assay type: functional; outline: as §2
Mus musculus [22] = assay: Chloroquine resistant reversal activity was determined on day 0 in female mice after intraperitoneal administration of 40 mg and 4 mg of chloroquine; assay type: functional; outline: as §2
Mus musculus [23] = assay: Chloroquine resistant reversal activity was determined on day 3 in female mice after intraperitoneal administration of 30 mg and 4 mg of chloroquine; assay type: functional; outline: as §2
Mus musculus [24] = assay: Chloroquine resistant reversal activity was determined on day 3 in female mice after intraperitoneal administration of 50 mg and 4 mg of chloroquine; assay type: functional; outline: as §2
Mus musculus [25] = assay: Chloroquine resistant reversal activity was determined on day 2 in female mice after intraperitoneal administration of 50 mg and 4 mg of chloroquine; assay type: functional; outline: as §2
Mus musculus [26] = assay: Chloroquine resistant reversal activity was determined on day 0 in female mice after intraperitoneal administration of 30 mg and 4 mg of chloroquine; assay type: functional; outline: as §2
Mus musculus [27] = assay: Chloroquine resistant reversal activity was determined on day 4 in female mice after intraperitoneal administration of 40 mg and 4 mg of chloroquine; assay type: functional; outline: as §2
Mus musculus [28] = assay: Chloroquine resistant reversal activity was determined on day 2 in female mice after intraperitoneal administration of 40 mg and 4 mg of chloroquine; assay type: functional; outline: as §2
Mus musculus [29] = assay: Chloroquine resistant reversal activity was determined on day 0 in female mice after intraperitoneal administration of 50 mg and 4 mg of chloroquine; assay type: functional; outline: as §2
Mus musculus [30] = assay: Chloroquine resistant reversal activity was determined on day 1 in female mice after intraperitoneal administration of 40 mg and 4 mg of chloroquine; assay type: functional; outline: as §2
Mus musculus [31] = assay: Chloroquine resistant reversal activity was determined on day 1 in female mice after intraperitoneal administration of 50 mg and 4 mg of chloroquine; assay type: functional; outline: as §2
Mus musculus [32] = assay: Chloroquine resistant reversal activity was determined on day 2 in female mice after intraperitoneal administration of 30 mg and 4 mg of chloroquine; assay type: functional; outline: as §2
Mus musculus [33] = assay: Chloroquine resistant reversal activity was determined on day 4 in female mice after intraperitoneal administration of 30 mg and 4 mg of chloroquine; assay type: functional; outline: as §2
Mus musculus [34] = assay: Chloroquine resistant reversal activity was determined on day 1 in female mice after intraperitoneal administration of 30 mg and 4 mg of chloroquine; assay type: functional; outline: as §2
Mus musculus [35] = assay: Chloroquine resistant reversal activity was determined on day 4 in female mice after intraperitoneal administration of 50 mg and 4 mg of chloroquine; assay type: functional; outline: as §2
Mus musculus [36] = assay: Chloroquine resistant reversal activity was determined in female mice after intraperitoneal administration of 50 mg and 3 mg of chloroquine; assay type: functional; outline: as §2

Compound: CCCCCCCCCCCCCCC(O)CN1CCN(C2c3ccccc3CCc3ccccc32)CC1 (stereo unspecified)
- Reversal activity [1]: 110%
- Antimalarial activity [2]: 122%

Compound: C=CCCC(O)CN1CCN(C2c3ccccc3CCc3ccccc32)CC1 (stereo unspecified)
- Reversal activity [1]: 0%
- Antimalarial activity [2]: 101%

Compound: CCC(O)CN1CCN(C2c3ccccc3CCc3ccccc32)CC1 (stereo unspecified)
- Reversal activity (Mus musculus [3]): 0%
- Antimalarial activity [2]: 99%

Compound: C=CC(C)N1CCN(C2c3ccccc3CCc3ccccc32)CC1 (stereo unspecified)
- Reversal activity (Mus musculus [3]): 0%
- Antimalarial activity [2]: 22%

Compound: Cl.c1ccc2c(c1)CCc1ccccc1C2N1CCNCC1
- Reversal activity (Mus musculus [3]): 2%
- Antimalarial activity [2]: 68%

Compound: Cl.c1ccc2c(c1)CCc1ccccc1C2N1CCN(C2c3ccccc3CCc3ccccc32)CC1
- Reversal activity [1]: 81%
- Antimalarial activity [2]: 108%

Compound: CCCCCCC(O)CN1CCN(C2c3ccccc3CCc3ccccc32)CC1 (stereo unspecified)
- Reversal activity [1]: 102%
- Antimalarial activity [2]: 92%

Compound: C=CC(CO)N1CCN(C2c3ccccc3CCc3ccccc32)CC1 (stereo unspecified)
- Reversal activity (Mus musculus [4]): 0%
- Reversal activity (Mus musculus [5]): 0%
- Antimalarial activity (Mus musculus [6]): 103%
- Reversal activity (Mus musculus [7]): 2.6%
- Reversal activity (Mus musculus [8]): 69%
- Reversal activity (Mus musculus [9]): 0%
- Reversal activity (Mus musculus [10]): 17%
- Reversal activity (Mus musculus [11]): 13%
- Reversal activity (Mus musculus [12]): 35%
- Reversal activity (Mus musculus [13]): 37%
- Reversal activity (Mus musculus [14]): 23%
- Reversal activity (Mus musculus [15]): 33%
- Reversal activity (Mus musculus [16]): 37%
- Reversal activity (Mus musculus [17]): 4%
- Reversal activity (Mus musculus [18]): 59%
- Reversal activity (Mus musculus [19]): 8.6%
- Reversal activity (Mus musculus [20]): 2.6%

Compound: CC(=O)OCC#CCN1CCN(C2c3ccccc3CCc3ccccc32)CC1
- Reversal activity (Mus musculus [3]): 0%
- Antimalarial activity [2]: 116%

Compound: OC(COc1ccccc1)CN1CCN(C2c3ccccc3CCc3ccccc32)CC1 (stereo unspecified)
- Reversal activity [1]: 113%
- Antimalarial activity [2]: 136%

Compound: CCCCCCCCCCCCCCCCC(O)CN1CCN(C2c3ccccc3CCc3ccccc32)CC1 (stereo unspecified)
- Reversal activity [1]: 68%
- Antimalarial activity [2]: 67%

Compound: OCC#CCN1CCN(C2c3ccccc3CCc3ccccc32)CC1
- Reversal activity (Mus musculus [3]): 0%
- Antimalarial activity [2]: 121%

Compound: C=CC(O)CN1CCN(C2c3ccccc3CCc3ccccc32)CC1 (stereo unspecified)
- Reversal activity (Mus musculus [21]): 0%
- Reversal activity (Mus musculus [4]): 0%
- Reversal activity (Mus musculus [5]): 0%
- Reversal activity (Mus musculus [22]): 0%
- Reversal activity (Mus musculus [23]): 2.9%
- Reversal activity (Mus musculus [24]): 0%
- Reversal activity (Mus musculus [25]): 6.2%
- Reversal activity (Mus musculus [26]): 0%
- Reversal activity (Mus musculus [27]): 0%
- Reversal activity (Mus musculus [8]): 76%
- Reversal activity (Mus musculus [28]): 10%
- Reversal activity (Mus musculus [29]): 0%
- Reversal activity (Mus musculus [30]): 33%
- Reversal activity (Mus musculus [9]): 0%
- Reversal activity (Mus musculus [31]): 42%
- Reversal activity (Mus musculus [10]): 11%
- Reversal activity (Mus musculus [11]): 16%
- Reversal activity (Mus musculus [12]): 32%
- Reversal activity (Mus musculus [13]): 21%
- Reversal activity (Mus musculus [14]): 7.9%
- Reversal activity (Mus musculus [32]): 38%
- Reversal activity (Mus musculus [15]): 12%
- Reversal activity (Mus musculus [33]): 0%
- Reversal activity (Mus musculus [16]): 49%
- Reversal activity (Mus musculus [34]): 55%
- Reversal activity (Mus musculus [3]): 0%
- Reversal activity (Mus musculus [17]): 9.5%
- Reversal activity (Mus musculus [18]): 62%
- Reversal activity (Mus musculus [35]): 0%
- Reversal activity (Mus musculus [19]): 6%
- Antimalarial activity [2]: 82%
- Reversal activity (Mus musculus [20]): 5.4%

Compound: CCCCCCCCC(O)CN1CCN(C2c3ccccc3CCc3ccccc32)CC1 (stereo unspecified)
- Reversal activity [1]: 84%
- Antimalarial activity [2]: 152%

Compound: C=CCCCCCCC(O)CN1CCN(C2c3ccccc3CCc3ccccc32)CC1 (stereo unspecified)
- Reversal activity [1]: 6.8%
- Antimalarial activity [2]: 68%

Compound: COc1ccc(OCC(O)CN2CCN(C3c4ccccc4CCc4ccccc43)CC2)cc1 (stereo unspecified)
- Reversal activity (Mus musculus [36]): 90%
- Antimalarial activity [2]: 147%

Compound: CCCCCCCCCCCCC(O)CN1CCN(C2c3ccccc3CCc3ccccc32)CC1 (stereo unspecified)
- Reversal activity [1]: 64%
- Antimalarial activity [2]: 138%

Compound: C=CCCCCC(O)CN1CCN(C2c3ccccc3CCc3ccccc32)CC1 (stereo unspecified)
- Reversal activity [1]: 8.9%
- Antimalarial activity [2]: 108%
